Where two headings read alike, the source gives them in different places. Non-standard residues stand in square brackets, D forms with d. No end group written: not given here. pT = C[C@@H](OP(=O)(O)O)[C@H](N)C(=O)O Bounds are passed on as bounds.

Assay [1] has as its system truncated LRRK2 proteins. As to the kind of experiment: Effect of GTP or GDP on kinase activity. Format: biochemical, human. The following applies: in vitro.
In assay [2] the target is T1, LRRK2 mutant t-G2019S (aa 970–2527) (Homo sapiens, UniProt Q5S007, G2019S). Format: biochemical. The following applies: for KA (ATP): t-G2019S.
T1 sequence (Q5S007 970-2527 G2019S): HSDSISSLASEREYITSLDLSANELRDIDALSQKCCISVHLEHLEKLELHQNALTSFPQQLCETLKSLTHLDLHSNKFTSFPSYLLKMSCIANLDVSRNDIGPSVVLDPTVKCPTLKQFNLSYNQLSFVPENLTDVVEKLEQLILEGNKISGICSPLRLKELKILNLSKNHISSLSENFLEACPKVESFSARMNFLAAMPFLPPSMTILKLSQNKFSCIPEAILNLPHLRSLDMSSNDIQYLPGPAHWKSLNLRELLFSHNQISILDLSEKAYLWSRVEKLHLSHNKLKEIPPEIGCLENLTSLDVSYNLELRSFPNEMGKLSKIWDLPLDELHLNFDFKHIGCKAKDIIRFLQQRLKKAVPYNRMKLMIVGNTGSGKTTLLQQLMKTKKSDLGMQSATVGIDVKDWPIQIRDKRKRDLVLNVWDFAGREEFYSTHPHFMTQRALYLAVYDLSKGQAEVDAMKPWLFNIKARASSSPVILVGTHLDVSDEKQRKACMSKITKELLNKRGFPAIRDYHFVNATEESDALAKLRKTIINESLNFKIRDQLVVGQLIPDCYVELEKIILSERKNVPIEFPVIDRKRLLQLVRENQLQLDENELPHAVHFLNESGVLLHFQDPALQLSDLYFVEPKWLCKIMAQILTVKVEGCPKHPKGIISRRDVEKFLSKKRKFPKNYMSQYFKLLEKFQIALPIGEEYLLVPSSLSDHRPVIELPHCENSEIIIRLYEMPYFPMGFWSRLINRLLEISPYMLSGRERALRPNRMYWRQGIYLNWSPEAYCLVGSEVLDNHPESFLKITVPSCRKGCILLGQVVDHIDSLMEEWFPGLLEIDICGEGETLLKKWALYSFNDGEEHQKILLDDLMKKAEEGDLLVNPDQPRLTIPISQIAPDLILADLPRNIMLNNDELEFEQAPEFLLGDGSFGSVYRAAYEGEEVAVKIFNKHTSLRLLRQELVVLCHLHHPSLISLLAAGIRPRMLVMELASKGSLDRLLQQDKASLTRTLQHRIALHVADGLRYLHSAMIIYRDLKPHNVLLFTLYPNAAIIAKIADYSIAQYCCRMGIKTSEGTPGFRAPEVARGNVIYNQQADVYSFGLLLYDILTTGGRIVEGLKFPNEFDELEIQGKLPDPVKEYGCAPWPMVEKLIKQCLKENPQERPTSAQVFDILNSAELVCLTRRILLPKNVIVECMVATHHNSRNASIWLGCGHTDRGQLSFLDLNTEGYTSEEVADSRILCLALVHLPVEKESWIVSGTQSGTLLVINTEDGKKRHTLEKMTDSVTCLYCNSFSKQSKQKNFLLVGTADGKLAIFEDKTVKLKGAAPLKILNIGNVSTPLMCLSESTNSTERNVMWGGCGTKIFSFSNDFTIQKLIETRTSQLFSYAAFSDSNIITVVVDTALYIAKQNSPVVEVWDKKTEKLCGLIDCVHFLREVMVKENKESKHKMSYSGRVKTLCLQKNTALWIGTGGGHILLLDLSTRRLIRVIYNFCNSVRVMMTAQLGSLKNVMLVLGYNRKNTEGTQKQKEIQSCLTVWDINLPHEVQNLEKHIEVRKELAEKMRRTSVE
Assay [3] deals with T1, LRRK2 mutant t-G2019S (aa 970–2527). Description: TR-FRET assay of PLK-peptide phosphorylation, initial velocity and inhibition. The class given is biochemical. The essentials: (§1)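 Baculovirus-expressed truncated LRRK2 (aa 970–2527). ATP varied at several fixed PLK-peptide levels. Started with 4 nM enzyme; duplicate wells, RT, 4 h. Stopped with 10 mM EDTA; 2 nM Eu-anti-phospho-PLK added for 2 h; TR-FRET read. Initial velocities fitted by nonlinear least squares to two-substrate rate equations.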
(In TR-FRET formats the signal depends on donor and acceptor labels being close together.)

Assay [4] concerns the target T2, truncated wild-type LRRK2 (aa 970–2527) (Homo sapiens, UniProt Q5S007). The class given is biochemical. As to conditions: for KA (ATP): t-WT.
The target of assay [5] is T2, truncated wild-type LRRK2 (aa 970–2527). Description: TR-FRET assay of PLK-peptide phosphorylation. The class given is biochemical. The essentials:
as §1

The target in assay [6] is Truncated LRRK2 mutant G2019S (aa 970–2527) (human) (UniProt Q5S007). As to the kind of experiment: enzyme inhibition kinetics.
Sequence of Truncated LRRK2 mutant G2019S (aa 970–2527) (human) (Q5S007 970-2527 G2019S): as above
Assay [7] deals with t-wt LRRK2 (GTPase activity). Description: Radiometric TLC assay of LRRK2-catalyzed GTP hydrolysis. Format: biochemical, human. The following applies: pH 7.4, room temperature, Michaelis-Menten fit. The essentials:
(§2)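 Baculovirus-expressed truncated LRRK2 (aa 970–2527), wild-type or G2019S. Run in triplicate, 20 min at room temperature, quenched with 20 mM EDTA. GDP resolved by PEI-cellulose TLC (0.5 M KH2PO4, pH 3.4) and scintillation-counted. Initial velocities versus [GTP] fitted to Michaelis-Menten.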

Assay [8] has as its system mutant t-G2019S (GTPase activity). Described as above. Format: biochemical, human. In short, it runs like this:
as §2

Assay [9] deals with t-wt LRRK2 (Homo sapiens, UniProt Q5S007). Format: biochemical. The following applies: t-wt LRRK2 treated with NEM.
Sequence of t-wt LRRK2 (Q5S007 970-2527): as the sequence (Q5S007 970-2527 G2019S) above, with S1050G counted along it
The target of assay [10] is Truncated wild-type LRRK2 (aa 970–2527) (human, UniProt Q5S007 970-2527). Description: enzyme inhibition kinetics.
Sequence of Truncated wild-type LRRK2 (aa 970–2527) (Q5S007 970-2527): as the sequence (Q5S007 970-2527 G2019S) above, with S1050G counted along it

T2 sequence (Q5S007 970-2527): as the sequence (Q5S007 970-2527 G2019S) above, with S1050G counted along it

On to `Nc1nc2c(ncn2[C@@H]2O[C@H](COP(=O)(O)OP(=O)(O)O)[C@@H](O)[C@H]2O)c(=O)[nH]1` [GDP], for which, in assay [1], the “effect on kinase activity” value was “unable to detect any effect”.
With `Nc1ncnc2c1ncn2[C@@H]1O[C@H](COP(=O)(O)OP(=O)(O)O)[C@@H](O)[C@H]1O` [ADP], in [2] (LRRKtide phosphorylation, variable substrate LRRKtide), the inhibition mechanism entry is on record as “noncompetitive”.
Regarding `Nc1ncnc2c1ncn2[C@@H]1O[C@H](COP(=O)(O)OP(=O)(O)OP(=O)(O)O)[C@@H](O)[C@H]1O` [ATP], the “KA (ATP)” value is recorded as 10 ± 3.9 µM in [3] (phosphoryl acceptor PLK-peptide); 69 ± 6.6 µM in assay [4] (phosphoryl acceptor LRRKtide); 77 ± 19 µM in [4] (phosphoryl acceptor LRRKtide^S); 7.1 ± 0.7 µM in [5] (t-WT, phosphoryl acceptor PLK-peptide); 101 ± 16 µM in assay [2] (phosphoryl acceptor LRRKtide); 161 ± 38 µM in [2] (phosphoryl acceptor LRRKtide^S).
RLGRDKYKTLRQIRQ [LRRKtide]: the Kb in assay [4] is 87 ± 11 µM; in [2] it was 79 ± 11 µM.
In assay [6], LRRKtide^A (peptide) gave a Ki,e (variable substrate ATP, noncompetitive; LRRKtide^S phosphorylation) of 800 µM; a Ki,e (variable substrate ATP, noncompetitive; PLK-peptide phosphorylation) of 800 µM; a Ki,ea (variable substrate ATP, noncompetitive; LRRKtide^S phosphorylation) of 500 µM; a Ki,ea (variable substrate ATP, noncompetitive; PLK-peptide phosphorylation) of 500 µM. Further, in assay [6], the Ki,ea (variable substrate LRRKtide^S, competitive) was 500 µM and the Ki,ea (variable substrate PLK-peptide, competitive) was 500 µM.
As for `Nc1nc2c(ncn2[C@@H]2O[C@H](COP(=O)(O)OP(=O)(O)OP(=O)(O)O)[C@@H](O)[C@H]2O)c(=O)[nH]1` [GTP], the “effect on kinase activity” value in assay [1] was “unable to detect any effect”. Further, the KGTP is on record as 0.7 ± 0.1 mM in assay [7] and 0.4 ± 0.1 mM in assay [8] (t-G2019S, pH 7.4, room temperature, Michaelis-Menten fit). Further, the “kcat (GTP hydrolysis)” value in assay [7] (triplicate) was determined as 0.04 ± 0.004 s⁻¹; in assay [8] (t-G2019S, pH 7.4, room temperature, Michaelis-Menten fit, triplicate), 0.03 ± 0.002 s⁻¹. In addition, in assay [8] (t-G2019S versus t-wt), the “decrease of GTPase activity by the mutation” value was 20%.
With RRRSLLE [PLK-peptide], the α in [3] (TR-FRET, interaction factor (eq 3)) was 0.6 ± 0.3; in assay [5] (t-WT, TR-FRET, interaction factor (eq 3)) it was 0.5 ± 0.1. Also, the “tighter binding relative to LRRKtide” value in assay [5] (from differences in Km values) was greater than 200 fold.
In the case of “RRRSLLE (Only the motif RRRSLLE is printed; The Ser is the phosphoaccept) [PLK-peptide]”, the Kb in [3] (read-out: KB (phosphoryl acceptor), TR-FRET, averaged from two independent experiments) came out at 0.5 ± 0.2 µM; in [5] (read-out: KB (phosphoryl acceptor), t-WT, TR-FRET, averaged from two independent experiments), 0.43 ± 0.05 µM.
Consider `CCN1C(=O)C=CC1=O` [NEM, N-ethylmaleimide], for which the “inhibition of LRRK2, dose-response” value in assay [9] is given as “complete inhibition at high NEM concentration”.

B1: PO4-LRRKtide (peptide)
peptide: RLGRDKYK[pT]LRQIRQ
modifications: not fully specified; printed as RLGRDKYK(PO4)TLRQIRQ
B1: the binding result in [10] is given as “binds”.

Values taken from publication PMC3205922 (Biochemistry, 2011).
